Marks after values point to notes of the source that are not given here.
Assay: Pharmacokinetics of CK and its metabolite 20
Format: in vivo, healthy Chinese volunteers
Outline: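 Healthy adults given one oral tablet dose fasting (overnight, or 10 h in a crossover food-effect arm); 30 subjects from the 100/200/400 mg groups were pooled with 24 from 200 mg fasting periods. Plasma was stored at −70°C, extracted with MTBE plus internal standards and assayed by LC-MS/MS. Cmax was observed and AUClast calculated by linear trapezoid, each divided by dose. The metabolite/parent ratio was also calculated. Genotyping used Sequenom MassARRAY, and log-transformed values were compared by one-way ANOVA.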

[1] = ABCG2 rs3114018 AA (first line), mean (SD)
[2] = ABCG2 rs3114018 AA (third line), mean (SD)

CC(C)=CCC[C@](C)(O[C@@H]1O[C@H](CO)[C@@H](O)[C@H](O)[C@H]1O)[C@H]1CC[C@]2(C)[C@@H]1[C@H](O)C[C@@H]1[C@@]3(C)CC[C@H](O)C(C)(C)[C@@H]3CC[C@]12C [Ginsenoside compound K, 20-O-beta-D-glucopyranosyl-20(S)-protopanaxadiol]
CK Cmax/D (ABCG2 rs2725248 CC, mean (SD)): 4.46 (1.08) | CK AUClast/D [1]: 25.71 (14.88) | CK Cmax/D [1]: 3.40 (1.60) | CK AUClast/D [2]: 26.43 (22.97) | CK Cmax/D [2]: 3.36 (2.54) | CK AUClast/D (ABCG2 rs3114018 CA, mean (SD)): 30.74 (15.11) | CK Cmax/D (ABCG2 rs3114018 CA, mean (SD)): 4.02 (2.12) | CK AUClast/D (ABCG2 rs6857600 CC, mean (SD)): 29.60 (19.18) | CK Cmax/D (ABCG2 rs6857600 CC, mean (SD)): 3.72 (2.28) | CK AUClast/D (ABCG2 rs6857600 TC, mean (SD)): 26.00 (7.52) | CK Cmax/D (ABCG2 rs6857600 TC, mean (SD)): 3.79 (1.18) | CK AUClast/D (ABCG2 rs6857600 TT, mean (SD)): 16.47 (5.68) | CK Cmax/D (ABCG2 rs6857600 TT, mean (SD)): 2.37 (0.75) | CK AUClast/D (ABCG2 rs12505410 GG, mean (SD)): 36.50 (20.67) | CK Cmax/D (ABCG2 rs12505410 GG, mean (SD)): 3.96 (1.91) | CK AUClast/D (ABCG2 rs12505410 GT, mean (SD)): 33.35 (21.92) | CK Cmax/D (ABCG2 rs12505410 GT, mean (SD)): 4.39 (2.76) | CK AUClast/D (ABCG2 rs12505410 TT, mean (SD)): 22.29 (7.69) | CK Cmax/D (ABCG2 rs12505410 TT, mean (SD)): 3.00 (1.05) | CK AUClast/D (ABCG2 rs17731799 GG, mean (SD)): 25.71 (14.88) | CK Cmax/D (ABCG2 rs17731799 GG, mean (SD)): 3.40 (1.60) | CK AUClast/D (ABCG2 rs17731799 GT, mean (SD)): 32.10 (14.45) | CK Cmax/D (ABCG2 rs17731799 GT, mean (SD)): 4.13 (1.88) | CK AUClast/D (ABCG2 rs17731799 TT, mean (SD)): 26.40 (21.35) | CK Cmax/D (ABCG2 rs17731799 TT, mean (SD)): 3.47 (2.62) | CK AUClast/D (CFTR rs213950 AG, mean (SD)): 26.46 (20.44) | CK Cmax/D (CFTR rs213950 AG, mean (SD)): 3.36 (2.54) | CK AUClast/D (CFTR rs213950 GG, mean (SD)): 31.13 (15.12) | CK Cmax/D (CFTR rs213950 GG, mean (SD)): 4.14 (1.85) | CK AUClast/D (CFTR rs213968 CC, mean (SD)): 30.36 (14.71) | CK Cmax/D (CFTR rs213968 CC, mean (SD)): 4.14 (1.90) | CK AUClast/D (CFTR rs213968 CT, mean (SD)): 27.70 (20.72) | CK Cmax/D (CFTR rs213968 CT, mean (SD)): 3.43 (2.53) | CK AUClast/D (CFTR rs213968 TT, mean (SD)): 28.15 (14.72) | CK Cmax/D (CFTR rs213968 TT, mean (SD)): 3.81 (1.64) | CK AUClast/D (CFTR rs213976 GG, mean (SD)): 27.63 (17.53) | CK Cmax/D (CFTR rs213976 GG, mean (SD)): 3.62 (1.91) | CK AUClast/D (CFTR rs213976 GT, mean (SD)): 28.13 (20.65) | CK Cmax/D (CFTR rs213976 GT, mean (SD)): 3.63 (2.58) | CK AUClast/D (CFTR rs213976 TT, mean (SD)): 29.55 (14.70) | CK Cmax/D (CFTR rs213976 TT, mean (SD)): 3.89 (1.85) | CK AUClast/D (CFTR rs1042077 GG, mean (SD)): 28.15 (14.72) | CK Cmax/D (CFTR rs1042077 GG, mean (SD)): 3.81 (1.64) | CK AUClast/D (CFTR rs1042077 GT, mean (SD)): 27.96 (21.11) | CK Cmax/D (CFTR rs1042077 GT, mean (SD)): 3.46 (2.58) | CK AUClast/D (CFTR rs1042077 TT, mean (SD)): 30.54 (15.14) | CK Cmax/D (CFTR rs1042077 TT, mean (SD)): 4.12 (1.95) | CK AUClast/D (CFTR rs2106155 AA, mean (SD)): 25.97 (16.89) | CK Cmax/D (CFTR rs2106155 AA, mean (SD)): 3.41 (1.86) | CK AUClast/D (CFTR rs2106155 CA, mean (SD)): 31.04 (21.72) | CK Cmax/D (CFTR rs2106155 CA, mean (SD)): 4.02 (2.69) | CK AUClast/D (CFTR rs2106155 CC, mean (SD)): 29.28 (14.69) | CK Cmax/D (CFTR rs2106155 CC, mean (SD)): 3.86 (1.85) | CK AUClast/D (CFTR rs2237726 CC, mean (SD)): 29.76 (14.41) | CK Cmax/D (CFTR rs2237726 CC, mean (SD)): 3.89 (1.81) | CK AUClast/D (CFTR rs2237726 CT, mean (SD)): 26.16 (19.95) | CK Cmax/D (CFTR rs2237726 CT, mean (SD)): 3.35 (2.25) | CK AUClast/D (CFTR rs2237726 TT, mean (SD)): 32.16 (19.24) | CK Cmax/D (CFTR rs2237726 TT, mean (SD)): 3.98 (2.20) | CK AUClast/D (CFTR rs4148711 AA, mean (SD)): 28.15 (14.72) | CK Cmax/D (CFTR rs4148711 AA, mean (SD)): 3.81 (1.64) | CK AUClast/D (CFTR rs4148711 AT, mean (SD)): 27.70 (20.72) | CK Cmax/D (CFTR rs4148711 AT, mean (SD)): 3.43 (2.53) | CK AUClast/D (CFTR rs4148711 TT, mean (SD)): 29.34 (14.49) | CK Cmax/D (CFTR rs4148711 TT, mean (SD)): 3.89 (1.63) | CK AUClast/D (NR1I2 rs1464602 AA, mean (SD)): 28.65 (21.81) | CK Cmax/D (NR1I2 rs1464602 AA, mean (SD)): 3.54 (2.35) | CK AUClast/D (NR1I2 rs1464602 AG, mean (SD)): 33.46 (13.69) | CK Cmax/D (NR1I2 rs1464602 AG, mean (SD)): 4.62 (2.09) | CK AUClast/D (NR1I2 rs1464602 GG, mean (SD)): 20.43 (9.71) | CK Cmax/D (NR1I2 rs1464602 GG, mean (SD)): 2.65 (1.27) | CK AUClast/D (NR1I2 rs1523127 AA, mean (SD)): 29.24 (18.87) | CK Cmax/D (NR1I2 rs1523127 AA, mean (SD)): 3.82 (2.36) | CK AUClast/D (NR1I2 rs1523127 CA, mean (SD)): 27.08 (14.85) | CK Cmax/D (NR1I2 rs1523127 CA, mean (SD)): 3.53 (1.71) | CK AUClast/D (NR1I2 rs1523127 CC, n = 1): 28.50 (−) ^2) | CK Cmax/D (NR1I2 rs1523127 CC, n = 1): 3.49 (−) ^2) | CK AUClast/D (NR1I2 rs2276707 CC, mean (SD)): 25.30 (13.16) | CK Cmax/D (NR1I2 rs2276707 CC, mean (SD)): 3.46 (1.86) | CK AUClast/D (NR1I2 rs2276707 CT, mean (SD)): 30.38 (20.00) | CK Cmax/D (NR1I2 rs2276707 CT, mean (SD)): 3.88 (2.41) | CK AUClast/D (NR1I2 rs2276707 TT, mean (SD)): 28.36 (15.79) | CK Cmax/D (NR1I2 rs2276707 TT, mean (SD)): 3.71 (1.90) | CK AUClast/D (NR1I2 rs2472682 AA, mean (SD)): 21.56 (9.07) | CK Cmax/D (NR1I2 rs2472682 AA, mean (SD)): 2.87 (1.20) | CK AUClast/D (NR1I2 rs2472682 CA, mean (SD)): 34.34 (20.92) | CK Cmax/D (NR1I2 rs2472682 CA, mean (SD)): 4.45 (2.60) | CK AUClast/D (NR1I2 rs2472682 CC, mean (SD)): 24.44 (13.14) | CK Cmax/D (NR1I2 rs2472682 CC, mean (SD)): 3.17 (1.39) | CK AUClast/D (NR1I2 rs6785049 AA, mean (SD)): 22.20 (13.19) | CK Cmax/D (NR1I2 rs6785049 AA, mean (SD)): 2.88 (1.46) | CK AUClast/D (NR1I2 rs6785049 AG, mean (SD)): 32.86 (19.88) | CK Cmax/D (NR1I2 rs6785049 AG, mean (SD)): 4.27 (2.46) | CK AUClast/D (NR1I2 rs6785049 GG, mean (SD)): 24.29 (12.99) | CK Cmax/D (NR1I2 rs6785049 GG, mean (SD)): 3.22 (1.69) | CK AUClast/D (NR1I2 rs7643645 AA, mean (SD)): 26.64 (13.51) | CK Cmax/D (NR1I2 rs7643645 AA, mean (SD)): 3.76 (2.21) | CK AUClast/D (NR1I2 rs7643645 AG, mean (SD)): 27.63 (13.83) | CK Cmax/D (NR1I2 rs7643645 AG, mean (SD)): 3.41 (1.51) | CK AUClast/D (NR1I2 rs7643645 GG, mean (SD)): 39.83 (34.46) | CK Cmax/D (NR1I2 rs7643645 GG, mean (SD)): 5.06 (3.69)

Reference: article PMC6606825 (Journal of Ginseng Research, 2018)
